In ChEMBL document CHEMBL5724801, “EUbOPEN Chemogenomics Library - Multiplex” (2024):
“And” between values parts separate entries of the source, which are not always exact repeats. Equal values may be shown once.

System: HEK-293T
Assay: Multiplex assay against HEK293T
Assay type: toxicity, cell-based
Settings: human
Outline: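 Tubulin, mitochondrial-mass and membrane-permeability phenotypes are per cents of healthy-nucleus cells. Cells were gated by CellPathfinder machine learning into Hoechst high-intensity objects or normal cells, normal cells into healthy, pyknosed or fragmented nuclei, and pyknosed cells into mitotic or apoptotic. Before that, live cells stained at seeding with Hoechst33342, BioTracker Green Microtubule Cytoskeleton Dye, MitoTracker Red and Annexin V Alexa Fluor 680 were imaged on a CQ1 microscope at 37°C and 5% CO2 after compound addition.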

[1] = 12 h, 1 µM, compound concentration 1 uM
[2] = 12 h, 10 µM, compound concentration 10 uM
[3] = 24 h, 1 µM, compound concentration 1 uM
[4] = 24 h, 10 µM, compound concentration 10 uM
[5] = 48 h, 1 µM, compound concentration 1 uM
[6] = 48 h, 10 µM, compound concentration 10 uM

CC(C)C[C@H](CO)Nc1nc(S[C@@H](C)c2ccccc2)nc2nc(N)sc12 [AZD-8797]
Population Apoptotic (%) [1]: 39% and 46% | Population Fragmented Nuclei (%) [1]: 2% and 8% | Population Healthy Nuclei (%) [1]: 81% and 72% | Population Hoechst High Intensity Objects (%) [1]: 4% and 7% | Population Membrane Permeable-Phenotype (%) [1]: 0% | Population Mitochondria Different-Phenotype (%) [1]: 44% and 57% | Population Mitotic Cells (%) [1]: 60% and 53% | Population Normal (%) [1]: 95% and 92% | Population Pyknosed Nuclei (%) [1]: 15% and 18% | Population Tubulin-Different-Phenotype (%) [1]: 27% and 22% | Total Cell Count [1]: 326 and 356 | Population Apoptotic (%) [2]: 65% and 67% | Population Fragmented Nuclei (%) [2]: 9% and 6% | Population Healthy Nuclei (%) [2]: 71% and 75% | Population Hoechst High Intensity Objects (%) [2]: 10% | Population Membrane Permeable-Phenotype (%) [2]: 0% | Population Mitochondria Different-Phenotype (%) [2]: 70% and 75% | Population Mitotic Cells (%) [2]: 34% and 32% | Population Normal (%) [2]: 89% | Population Pyknosed Nuclei (%) [2]: 18% | Population Tubulin-Different-Phenotype (%) [2]: 56% and 39% | Total Cell Count [2]: 279 and 345 | Population Apoptotic (%) [3]: 37% and 45% | Population Fragmented Nuclei (%) [3]: 7% | Population Healthy Nuclei (%) [3]: 76% and 81% | Population Hoechst High Intensity Objects (%) [3]: 3% and 5% | Population Membrane Permeable-Phenotype (%) [3]: 0% | Population Mitochondria Different-Phenotype (%) [3]: 25% and 42% | Population Mitotic Cells (%) [3]: 62% and 54% | Population Normal (%) [3]: 97% and 94% | Population Pyknosed Nuclei (%) [3]: 15% and 11% | Population Tubulin-Different-Phenotype (%) [3]: 16% and 14% | Total Cell Count [3]: 400 and 421 | Population Apoptotic (%) [4]: 54% and 51% | Population Fragmented Nuclei (%) [4]: 8% and 9% | Population Healthy Nuclei (%) [4]: 73% and 77% | Population Hoechst High Intensity Objects (%) [4]: 9% and 8% | Population Membrane Permeable-Phenotype (%) [4]: 0% | Population Mitochondria Different-Phenotype (%) [4]: 64% and 71% | Population Mitotic Cells (%) [4]: 45% and 48% | Population Normal (%) [4]: 90% and 91% | Population Pyknosed Nuclei (%) [4]: 17% and 12% | Population Tubulin-Different-Phenotype (%) [4]: 39% and 36% | Total Cell Count [4]: 346 and 393 | Population Apoptotic (%) [5]: 43% and 24% | Population Fragmented Nuclei (%) [5]: 15% and 12% | Population Healthy Nuclei (%) [5]: 78% and 79% | Population Hoechst High Intensity Objects (%) [5]: 1% and 3% | Population Membrane Permeable-Phenotype (%) [5]: 0% and 1% | Population Mitochondria Different-Phenotype (%) [5]: 16% and 24% | Population Mitotic Cells (%) [5]: 56% and 75% | Population Normal (%) [5]: 98% and 96% | Population Pyknosed Nuclei (%) [5]: 6% and 8% | Population Tubulin-Different-Phenotype (%) [5]: 10% and 13% | Total Cell Count [5]: 663 and 681 | Population Apoptotic (%) [6]: 60% and 52% | Population Fragmented Nuclei (%) [6]: 16% and 15% | Population Healthy Nuclei (%) [6]: 72% and 75% | Population Hoechst High Intensity Objects (%) [6]: 7% and 6% | Population Membrane Permeable-Phenotype (%) [6]: 0% | Population Mitochondria Different-Phenotype (%) [6]: 57% and 52% | Population Mitotic Cells (%) [6]: 39% and 47% | Population Normal (%) [6]: 92% and 93% | Population Pyknosed Nuclei (%) [6]: 11% and 8% | Population Tubulin-Different-Phenotype (%) [6]: 28% and 21% | Total Cell Count [6]: 416 and 530

CC(C)(c1ccc(O)cc1)c1ccc(O)cc1 [BISPHENOL A]
Population Apoptotic (%) [1]: 8.05% and 13.14% | Population Fragmented Nuclei (%) [1]: 5.16% and 3.01% | Population Hoechst High Intensity Objects (%) [1]: 0% and 0.6% | Population Membrane Permeable-Phenotype (%) [1]: 0% and 4.17% | Population Mitochondria Different-Phenotype (%) [1]: 34.18% and 33.33% | Population Mitotic Cells (%) [1]: 91.95% and 86.86% | Population Normal (%) [1]: 100% and 99.4% | Population Pyknosed Nuclei (%) [1]: 36.61% and 82.53% | Total Cell Count [1]: 407 and 167 | Population Apoptotic (%) [2]: 10.57% and 14.78% | Population Fragmented Nuclei (%) [2]: 4.23% and 2.74% | Population Hoechst High Intensity Objects (%) [2]: 1.19% and 0.68% | Population Membrane Permeable-Phenotype (%) [2]: 0% | Population Mitochondria Different-Phenotype (%) [2]: 37.63% and 18.52% | Population Mitotic Cells (%) [2]: 89.43% and 85.22% | Population Normal (%) [2]: 98.81% and 99.32% | Population Pyknosed Nuclei (%) [2]: 37.16% and 78.77% | Total Cell Count [2]: 335 and 147 | Population Apoptotic (%) [3]: 12.93% and 13.39% | Population Fragmented Nuclei (%) [3]: 1.95% and 0.56% | Population Healthy Nuclei (%) [3]: 77.52% and 28.89% | Population Hoechst High Intensity Objects (%) [3]: 0.18% and 0% | Population Membrane Permeable-Phenotype (%) [3]: 1.6% and 1.92% | Population Mitochondria Different-Phenotype (%) [3]: 13.7% and 15.38% | Population Mitotic Cells (%) [3]: 87.07% and 86.61% | Population Normal (%) [3]: 99.82% and 100% | Population Tubulin-Different-Phenotype (%) [3]: 9.82% and 13.46% | Population Apoptotic (%) [4]: 12.5% and 15.52% | Population Fragmented Nuclei (%) [4]: 2.67% and 1.71% | Population Healthy Nuclei (%) [4]: 74.28% and 32% | Population Hoechst High Intensity Objects (%) [4]: 0% | Population Membrane Permeable-Phenotype (%) [4]: 1.11% and 0% | Population Mitochondria Different-Phenotype (%) [4]: 19.11% and 16.07% | Population Mitotic Cells (%) [4]: 87.5% and 84.48% | Population Normal (%) [4]: 100% | Population Pyknosed Nuclei (%) [4]: 23.05% and 66.29% | Total Cell Count [4]: 486 and 175 | Population Apoptotic (%) [5]: 8.33% and 18.95% | Population Fragmented Nuclei (%) [5]: 3.14% and 0% | Population Healthy Nuclei (%) [5]: 87.89% and 52.74% | Population Hoechst High Intensity Objects (%) [5]: 0.07% and 0.99% | Population Membrane Permeable-Phenotype (%) [5]: 5.87% and 1.89% | Population Mitotic Cells (%) [5]: 91.67% and 81.05% | Population Normal (%) [5]: 99.93% and 99.01% | Population Fragmented Nuclei (%) [6]: 3.13% and 2.41% | Population Healthy Nuclei (%) [6]: 86.33% and 68.67% | Population Hoechst High Intensity Objects (%) [6]: 0% and 2.35% | Population Membrane Permeable-Phenotype (%) [6]: 4.42% and 1.75% | Population Mitochondria Different-Phenotype (%) [6]: 9.82% and 14.62% | Population Mitotic Cells (%) [6]: 95.65% and 84.72% | Population Normal (%) [6]: 100% and 97.65% | Population Pyknosed Nuclei (%) [6]: 10.54% and 28.92%

O=C(O)CCC/C=C\CC1C(O)CC(O)C1/C=C/C(O)COc1cccc(Cl)c1 (centres undefined) [CLOPROSTENOL]
Population Apoptotic (%) [1]: 31% and 40% | Population Fragmented Nuclei (%) [1]: 7% and 6% | Population Healthy Nuclei (%) [1]: 81% and 80% | Population Hoechst High Intensity Objects (%) [1]: 9% and 7% | Population Membrane Permeable-Phenotype (%) [1]: 0% | Population Mitochondria Different-Phenotype (%) [1]: 44% and 56% | Population Mitotic Cells (%) [1]: 68% and 59% | Population Normal (%) [1]: 90% and 92% | Population Pyknosed Nuclei (%) [1]: 10% and 13% | Population Tubulin-Different-Phenotype (%) [1]: 35% and 23% | Total Cell Count [1]: 458 and 341 | Population Apoptotic (%) [2]: 45% and 51% | Population Fragmented Nuclei (%) [2]: 7% and 8% | Population Healthy Nuclei (%) [2]: 77% | Population Hoechst High Intensity Objects (%) [2]: 6% and 13% | Population Membrane Permeable-Phenotype (%) [2]: 0% | Population Mitochondria Different-Phenotype (%) [2]: 63% and 68% | Population Mitotic Cells (%) [2]: 54% and 48% | Population Normal (%) [2]: 93% and 86% | Population Pyknosed Nuclei (%) [2]: 14% | Population Tubulin-Different-Phenotype (%) [2]: 41% and 37% | Total Cell Count [2]: 395 and 357 | Population Apoptotic (%) [3]: 22% and 34% | Population Fragmented Nuclei (%) [3]: 11% and 7% | Population Healthy Nuclei (%) [3]: 76% and 83% | Population Hoechst High Intensity Objects (%) [3]: 7% and 5% | Population Membrane Permeable-Phenotype (%) [3]: 1% and 0% | Population Mitochondria Different-Phenotype (%) [3]: 25% and 37% | Population Mitotic Cells (%) [3]: 77% and 65% | Population Normal (%) [3]: 92% and 94% | Population Pyknosed Nuclei (%) [3]: 11% and 9% | Population Tubulin-Different-Phenotype (%) [3]: 28% and 16% | Total Cell Count [3]: 612 and 477 | Population Apoptotic (%) [4]: 46% | Population Fragmented Nuclei (%) [4]: 10% and 12% | Population Healthy Nuclei (%) [4]: 78% | Population Hoechst High Intensity Objects (%) [4]: 7% and 11% | Population Membrane Permeable-Phenotype (%) [4]: 0% | Population Mitochondria Different-Phenotype (%) [4]: 46% and 55% | Population Mitotic Cells (%) [4]: 54% and 53% | Population Normal (%) [4]: 92% and 88% | Population Pyknosed Nuclei (%) [4]: 10% and 9% | Population Tubulin-Different-Phenotype (%) [4]: 35% and 31% | Total Cell Count [4]: 490 and 483 | Population Apoptotic (%) [5]: 20% and 28% | Population Fragmented Nuclei (%) [5]: 15% and 13% | Population Healthy Nuclei (%) [5]: 77% and 81% | Population Hoechst High Intensity Objects (%) [5]: 4% and 5% | Population Membrane Permeable-Phenotype (%) [5]: 1% | Population Mitochondria Different-Phenotype (%) [5]: 15% and 20% | Population Mitotic Cells (%) [5]: 79% and 71% | Population Normal (%) [5]: 95% and 94% | Population Pyknosed Nuclei (%) [5]: 6% and 5% | Population Tubulin-Different-Phenotype (%) [5]: 15% and 11% | Total Cell Count [5]: 956 and 703 | Population Apoptotic (%) [6]: 33% and 25% | Population Fragmented Nuclei (%) [6]: 16% and 18% | Population Healthy Nuclei (%) [6]: 76% and 75% | Population Hoechst High Intensity Objects (%) [6]: 7% and 6% | Population Membrane Permeable-Phenotype (%) [6]: 0% and 1% | Population Mitochondria Different-Phenotype (%) [6]: 32% and 25% | Population Mitotic Cells (%) [6]: 66% and 74% | Population Normal (%) [6]: 92% and 93% | Population Pyknosed Nuclei (%) [6]: 6% and 5% | Population Tubulin-Different-Phenotype (%) [6]: 18% | Total Cell Count [6]: 659 and 731
